# Calls of active or inactive are those of the source. The calls are words filed in the database; no cut-off is given here.
# Assays:
# Calf thymus DNA [1] = assay: Binding affinity to calf thymus DNA assessed as ratio of final absorbance area to the absorbance at 100 uM after 24 hrs by UV spectrophotometer analysis relative to control; format: nucleic-acid assay; conditions: Bos taurus
# How it was run: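 Calf thymus DNA was stirred 24 h at 4 °C in 10 mM Tris–HCl pH 7.4, then diluted. Compound at 10^-4 M (≤5% solvent) was diluted in water to 2 × 10^-5 M. This was mixed 1:1 by volume with the DNA solution and rotated 24 h. UV spectra were taken at 20 °C. The ratio is the area of a 20 nm band centred on λmax at 24 h over that at 0 h (a24/a0).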
# [2] = Cytotoxicity against chinese hamster V79 cells assessed as survival fraction under hypoxic condition at 20 uM after 7 days by crystal violet staining relative to control; format: cell-based, Cricetulus griseus; conditions: read-out: Activity
# How it was run: (§1)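 V79 suspension cultures were set at 2 × 10^4 cells/mL in EMEM with 10% FBS and 10 mM HEPES, under aerobic or hypoxic gassing. Compound at 20 µM was added 30 min after gassing began, in duplicate flasks, with a DMSO negative control. After 2 h the cells were replated (10^2–10^3 cells) for 7 days at 37 °C. Colonies of >64 cells were counted after crystal violet staining. SF = PEtreated/PEcontrol × 100; values are means of two experiments.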
# [3] = Cytotoxicity against chinese hamster V79 cells assessed as survival fraction under normoxic condition at 20 uM after 7 days by crystal violet staining relative to control; format: cell-based, Cricetulus griseus; conditions: read-out: Activity; how it was run: as §1
# Caco-2 = assay: Cytotoxicity against human Caco-2 cells assessed as induction of DNA fragmentation under oxic condition at 10 uM after 24 hrs using ethidium bromide staining by agarose gel electrophoresis; format: functional, cell-based
# How it was run: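 Caco-2 cells were seeded at 2 × 10^6 cells/well in 100-mm plates and exposed for 24 h under oxic conditions. Chromosomal DNA was then isolated and run on a 1% agarose gel with ethidium bromide staining to visualise fragmentation. The assay was repeated on four separate occasions.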
# Calf thymus DNA [4] = assay: Binding affinity to calf thymus DNA assessed as change in melting temperature by UV spectrophotometer analysis; format: nucleic-acid assay; conditions: Bos taurus
# How it was run: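 Calf thymus DNA in 10 mM Tris–HCl pH 7.4 was mixed with compound at a 1:1 DNA:BPDO ratio. Thermal denaturation was followed as the change in absorbance at 260 nm with temperature, in a 1-cm cell.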
SMILES,Ratio (Calf thymus DNA [1]),"viability at 168 h, 20 µM [2] [%]","viability at 168 h, 20 µM [3] [%]",other results
COc1ccc2c(c1)[n+]([O-])c1c3ccccc3ccc1[n+]2[O-],1,44,88,
CC[n+]1c(-c2ccccc2)c2cc(N)ccc2c2ccc(N)cc21,0.5,,,
O=C1c2c(O)ccc(O)c2C(=O)c2c(NCCNCCO)ccc(NCCNCCO)c21,0,,,
CCOc1ccc(-c2nc3cc(-c4nc5cc(N6CCN(C)CC6)ccc5[nH]4)ccc3[nH]2)cc1,0.57,,,
CN[C@@H]1C[C@H]2O[C@@](C)([C@@H]1OC)n1c3ccccc3c3c4c(c5c6ccccc6n2c5c31)C(=O)NC4,,,,Activity (Caco-2): Active
Nc1ccc2cc3ccc(N)cc3nc2c1,,,,ΔTm (Calf thymus DNA [4]): 12 °C
[O-][n+]1c2ccccc2[n+]([O-])c2c3ccccc3c(O)cc21,0,93,100,
[O-][n+]1c2ccccc2[n+]([O-])c2c3ccccc3ccc21,1,45,40,
COc1cc(NS(C)(=O)=O)ccc1Nc1c2ccccc2nc2ccccc12,0.3,,,
